# Source: PubChem (several laboratories)
# TNAP act hi DEA: activators of human TNAP at high phosphate acceptor concentration | P05186 | purified TNAP, CDP-star luminescence, 1 M DEA, 30 min; active compounds read high; 0 = EDTA background, 1 = DMSO-only activity | activation factor at 20 µM | 200,000 tested, under 10 active | AID 1136;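 active = activation factor at least 2 at 20 µM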
# Target sequence (P05186 whole entry, looked up): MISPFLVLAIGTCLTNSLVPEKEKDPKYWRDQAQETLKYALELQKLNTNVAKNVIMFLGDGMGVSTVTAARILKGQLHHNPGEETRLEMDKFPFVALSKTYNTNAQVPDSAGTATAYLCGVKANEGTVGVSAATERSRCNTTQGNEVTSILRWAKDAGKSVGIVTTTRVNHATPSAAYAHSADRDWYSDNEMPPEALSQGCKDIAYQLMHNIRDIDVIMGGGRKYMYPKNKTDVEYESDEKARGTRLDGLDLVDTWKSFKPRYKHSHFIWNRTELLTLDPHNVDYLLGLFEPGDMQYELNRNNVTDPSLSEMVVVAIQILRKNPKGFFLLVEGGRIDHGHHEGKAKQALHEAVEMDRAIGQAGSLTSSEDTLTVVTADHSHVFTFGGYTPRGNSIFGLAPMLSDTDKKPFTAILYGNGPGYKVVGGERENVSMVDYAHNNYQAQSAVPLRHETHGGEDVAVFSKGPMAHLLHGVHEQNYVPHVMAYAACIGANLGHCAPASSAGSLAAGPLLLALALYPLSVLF
#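 Measured by: Luminescent substrate turnover signal | Test system: Human TNAP | Input: TNAP 1/800 final | Dosing: 20 µM single point | Schedule: 30 min, room temperature | Controls: EDTA wells as negative control, DMSO wells as positive control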
# bCat KO growth: beta-catenin-lacking colon tumor cell growth suppression. HCT116 beta-catenin knockout viability, CellTiter-Glo, 60 h; active compounds read low. viability, % at 10 µM. 140,000 tested, 1.5% active. AID 818;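 active = viability at or under a set limit, the compound median less 4 SD, cut at about 6% in these data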;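 note: 0% = Hyamine 1622 control at 20 µM and 100% = untreated cell control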
# TNAP inh hi DEA: blocks human TNAP under high phosphate acceptor concentration; purified TNAP, CDP-star luminescence, 1 M DEA; inhibition, % at 20 µM; 200,000 tested, 0.03% active;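 active = over 50% inhibition of tissue-nonspecific alkaline phosphatase at 20 µM in the single-dose screen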;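 note: plate controls were DMSO wells for no effect and EDTA-quenched wells as full inhibition for full effect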
# PTEN del growth: growth suppressors of cells with PTEN tumor suppressor deletion | HCT116 PTEN-null viability, CellTiter-Glo, 60 h; active compounds read low | viability, % at 10 µM | 140,000 tested, 1.2% active | AID 827;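 active = viability at or below a set limit, 4 SD under the median of all tested compounds, cut at about 3.7% in these data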;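 note: PTEN knockout HCT116 line with beta catenin targeted HCT116 as companion control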
# TNAP inh noacc: TNAP (human) inhibition, acceptor-free conditions. P05186. purified TNAP, CDP-star luminescence, 30 min. inhibition, % at 20 µM. AID 1012. 200,000 tested, 0.26% active;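 active = tissue-nonspecific alkaline phosphatase inhibition above about 50% at 20 µM in the single-dose screen, limit read from the data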;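 note: 0% = DMSO negative control and 100% = EDTA positive control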
# Lmaj promast: reduces viability of Leishmania major promastigotes; resazurin fluorescence viability; inhibition, % at 10 µM; 200,000 tested, 9% active; in the data active = inhibition above about 50%;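 note: promastigotes grown with compound for 44 hours at 28 °C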
# Active calls of the source: *; . = no result given. Shown are actives, neighbours in structure and some others; about 9.6% of the full set was active somewhere.
SMILES,TNAP act hi DEA,bCat KO growth,TNAP inh hi DEA,PTEN del growth,TNAP inh noacc,Lmaj promast
CCOC(=O)COc1ccccc1/C=C\[N+](=O)[O-],1,79,4,86,-6,100*
OCC1(CCc2ccccc2)CCN(Cc2ccccc2Cl)CC1,1.1,.,-9,.,-2,57*
CCc1ccc(CN(C)C(=O)CCc2nnc(Cc3cccc(C)c3)o2)nc1,1.1,.,-6,.,-14,1
COc1ccccc1Nc1nc(N)nc(CN2CCc3ccccc3C2)n1,1,77,0,83,-4,100*
Nc1cc2c(cc1O)CCCC2,1,.,-3,.,-43,0
CCC(C)C1C(C#N)=C(N)Oc2n[nH]c(C)c21 (stereo unspecified),1,14,-4,27,23,67*
O=C(Nc1ccc(O)c(-c2nc3ccccc3s2)c1)c1cccs1,1.1,91,-6,100,-6,62*
CC(C)CC(=O)Nc1nnc(SCC(=O)NCc2ccc3c(c2)OCO3)s1,1,.,-1,.,-11,-11
COC(=O)c1sccc1NC(=O)Cc1ccc(Br)cc1,1,93,-4,95,-8,28
CCOC(=O)C1CCN(C(=O)COc2ccc(N(C)S(=O)(=O)c3ccc(C)cc3)cc2)CC1,1,.,2,.,-5,9
O=C1COc2ccc(C(=O)COC(=O)CCSc3ccc(Cl)cc3)cc2N1,1,.,4,.,3,-5
COc1ccc(C(=O)Nc2ccc(N3CCOCC3)cc2)cc1S(=O)(=O)NC1CCCC1,1.1,.,-8,.,-11,7
CCOC(=O)c1cc(-c2cccs2)nc2c1c(C)nn2-c1ccccn1,1,.,2,.,0,38
O=C(NCC1CCCO1)C(c1cccs1)N(Cc1ccccc1Cl)C(=O)c1ccc(-c2ccccc2)[nH]1 (stereo unspecified),1,54,-5,51,-11,100*
C#CC[N+](C)(C)CC#Cc1ccccc1,1,.,-1,.,-4,-4
CC1CC1C(=O)OCC(=O)NC(=O)NC12CC3CC(CC(C3)C1)C2 (stereo unspecified),1,.,-2,.,-11,5
N#Cc1ccc(-c2ccc(OCC(=O)NCC(=O)Nc3ccc(F)c(F)c3F)cc2)cc1,1,74,1,73,-10,58*
CC(C)N(C(=O)COC(=O)c1cccc(C(=O)OCC(=O)N(C(C)C)C(C)C)n1)C(C)C,1.1,.,-8,.,-46,-7
COc1ccccc1N/C(N)=N/c1nc(C(F)(F)F)cc(=O)[nH]1,1,.,0,.,-7,0
CCC1CCC(C(=O)NNC(=O)c2cc(-c3ccco3)[nH]n2)CC1 (stereo unspecified),1,.,-3,.,-162,19
CN=C1SC(CC(=O)Nc2ccccc2F)C(=O)N1C (stereo unspecified),1,107,-1,101,-2,-7
COc1ccc2c(c1)C(C)=CC(C)(C)N2S(=O)(=O)c1ccc(C)cc1,1,.,-3,.,-2,98*
CCCc1sc(N/N=C/c2ccccn2)nc1-c1ccc(Br)cc1,0.9,7,7,11,-23,97*
Cc1ccc(N(CC(=O)NCc2ccc(F)cc2)S(=O)(=O)c2cccs2)cc1,1.1,79,-6,79,1,91*
Cc1onc(-c2ccccc2Cl)c1C(=O)NCCCN1CCOCC1,1,96,-4,94,-5,53*
SMILES,TNAP act hi DEA,bCat KO growth,TNAP inh hi DEA,PTEN del growth,TNAP inh noacc,Lmaj promast
Cc1ccc(C(=O)N/C(=C/c2ccco2)C(=O)OCN2C(=O)c3ccccc3C2=O)cc1,1,91,-4,92,-8,61*
CCOC(=O)c1sc(NC(=O)Nc2ccccc2Cl)cc1C,1,8,2,4,-9,80*
O=C(Nc1ccccc1)c1sccc1Oc1ccc([N+](=O)[O-])cc1F,1,.,0,.,-18,84*
Cc1ccc(C(=O)N/C(=C\c2ccc(-c3cc(Cl)ccc3Cl)o2)C(=O)NCc2cccnc2)cc1,1,33,0,26,-4,38
O=C(CCS(=O)(=O)c1ccc(Br)s1)Nc1ccccc1Br,1,.,-3,.,-11,-4
O=C(Nc1ncc(Cc2cccc(Cl)c2)s1)c1ccc([N+](=O)[O-])cc1,1,75,1,66,7,-4
CCCC(=O)N1CCN(c2ccc(NC(=O)c3ccc([N+](=O)[O-])o3)cc2Cl)CC1,1,.,1,.,16,101*
NC(=S)N/N=C/c1ccc(-c2ccccc2)o1,1,.,-3,.,-13,10
CCOC(=O)C(C)(C)N(Cc1cccc(C)c1)S(=O)(=O)c1ccc(Cl)c([N+](=O)[O-])c1,1,1.7*,3,3.3*,-23,86*
COc1cccc2[nH]c3c(N4CCCCC4)ncnc3c12,1,78,-2,81,-8,96*
CN(C1CCCCC1)S(=O)(=O)c1ccc(NC(=O)c2ccc(Br)o2)cc1,1.1,83,-6,83,2,57*
CCN(CC)C(=O)c1ccc2c(c1[N+](=O)[O-])C(=O)c1ccccc1C2=O,1,8,-1,2.6*,-8,3
COc1ccc(C/C(N)=N/OC(C)=O)cc1OC,1,100,-3,104,-10,42
CCN(CC)C(=O)C1CCCN(Cc2ccc(F)c(F)c2)C1 (stereo unspecified),1,93,-4,93,-10,-5
CC(C)(C)c1cccc(/C=N/O)c1O,1,83,-1,.,-4,52*
N#CCSc1nc2cc(C(=O)N3CCC(C(N)=O)CC3)ccc2c2nc3ccccc3n12,1,5.0*,-2,7,-8,6
NNc1ncnc2sc3c(c12)CCC3,1,.,0,.,88*,-3
O=C(OCCCN1CCCC1)C1(c2ccccc2)CCCC1,1.1,97,-7,105,-14,100*
CC1CCCN(C2=C(NS(=O)(=O)c3ccc(Cl)cc3)C(=O)c3ccccc3C2=O)C1 (stereo unspecified),1,74,3,71,4,56*
O=C(CC1CC2CCC1C2)OCC(=O)c1c[nH]c2ccccc12 (stereo unspecified),1,89,-3,74,-8,72*
COc1ccc(NC(=S)NC(C)c2ccncc2)cc1OC (stereo unspecified),1,.,-2,.,-6,7
CCOc1ccc(Nc2nc(NCC3CCCO3)c3ccccc3n2)cc1 (stereo unspecified),1,.,1,.,-7,101*
COc1ccc(/C=C(/NC(=O)/C=C/c2ccccc2)C(=O)O)cc1,1,.,0,.,-9,-7
Cc1ccc(Cl)cc1N1CCN(C(=O)C2(S(=O)(=O)c3ccc(Cl)cc3)CC2)CC1,1.1,77,-8,65,-4,97*
Cc1ccc2nc(Cl)c(C3CC(c4cccs4)=NN3C(=O)CCCC(=O)O)cc2c1 (stereo unspecified),1,86,-4,101,-18,57*
Cc1cc(C)c(S(=O)(=O)Nc2ccc(O)cc2)cc1C,1,63,-2,67,-2,6
CC(=O)Nc1ccccc1Sc1ccccc1,1,98,0,98,-10,-4
